# This sample holds only a part of the variants without activity.
# B1: tRNA (parent)
# chain: GUUCCGUUGGCGUAAUGGUAACGCGUCUCCCUCCUAAGGAGAAGACUGCGGGUUCGAGUCCCGUACGGAACG
# Variants of: B1
# Assay: yeast fitness relative to wild type (ratio to wild type); higher = fitter; tRNA-Arg(CCU), competitive growth, 37 C, YPD
# Summary of the method: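 A pool of Saccharomyces cerevisiae strains, each with a tRNA-Arg(CCU) gene variant at the native genomic locus, was competed in YPD at 37°C for 24 hours across six parallel replicates. The variants had been chemically synthesised at a 3% per-site mutation rate over 69 sites, and gene amplicons before and after competition were read by 100-nucleotide paired-end sequencing. Darwinian fitness relative to wild type rested on changes in genotype frequencies. Genotypes required ≥ 100 starting reads, and estimates < 0.5 were set to 0.5.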
row,Variant,yeast fitness
1,U7C U16G G17A C49U U59C C62A,≤ 0.5
2,C31U U64G,0.775
3,A15G C31A G41C C49U,≤ 0.5
4,A15U C46A U53A A69G,≤ 0.5
5,U2A C5A G9C U16C G25C A65C,≤ 0.5
6,G12A A36G U47G U54C A65U,≤ 0.5
7,A21G U35A,0.674
8,U7G U13C A37U,≤ 0.5
9,A20U G38A C49A C60G,≤ 0.5
10,C24G G25A A36C G67U,≤ 0.5
11,C5G C11U C60G,≤ 0.5
12,U35C C61A A69U,≤ 0.5
13,A43C G63A A65C,0.701
14,A20C U28C G41A,0.592
15,C29G C31G C46G C55U,≤ 0.5
16,U26C C30A,0.815
17,A20C C29U C49G G58A,≤ 0.5
18,G6A C34G A37G A57G A70C,≤ 0.5
19,A20C G25A A57G,0.694
20,G12C G25C G39C,≤ 0.5
21,C11A C29A A57G A65C,≤ 0.5
22,U2G C55U C61G A65G G68A,≤ 0.5
23,G10C G12A U16A C30U,≤ 0.5
24,A37G G63C G68C,≤ 0.5

row,Variant,yeast fitness
1,A21U C33U U59A,≤ 0.5
2,U64C G67A,0.802
3,U64C G67C,0.938
4,C5U C11U A15G G48C,0.553
5,A15U U16C A40U,≤ 0.5
6,U3C C4U C24G C49U C60U C61A,≤ 0.5
7,C4U C11U A57G,0.684
8,C30U C61G A70C,≤ 0.5
9,C34G C46A C62U A69C,≤ 0.5
10,C5A G9A C29U,0.547
11,A15U A45U G68C A70U,≤ 0.5
12,U47C C66U A69C,0.675
13,C33U A36G C55U A69C,≤ 0.5
14,A20C C34G A42G,0.922
15,C29A G39C A57G C61U C66U,0.561
16,U19C U28C G67C,0.638
17,C33G A36C,≤ 0.5
18,C11U A21C C27G G44A A65U,≤ 0.5
19,G25A C60G C61A G63A,≤ 0.5
20,G44C C62A,0.738
21,C27U C46G,1.04
22,G6A U19C C24U,0.744
23,C5G A14U G38A A40U G50C C60G A70G,≤ 0.5
24,C4U A14U A42G C46U,≤ 0.5

row,Variant,yeast fitness
1,C31U A40C C46G,0.744
2,U28A A36G A37G,≤ 0.5
3,C22U C29A A65U,≤ 0.5
4,C31U U59A G63A,0.683
5,C22U C33U A42U G52C A57C A65C,≤ 0.5
6,C4A A43C,0.89
7,A20U C49U G67A,0.585
8,U3C C27G C33G A42G A45G,≤ 0.5
9,A20G C22G A45C C46G A57U,0.553
10,G12A G44U G68C,≤ 0.5
11,G9A C34U G44C A45C C66G,≤ 0.5
12,U8C G10A C29G G56C,≤ 0.5
13,C27G C55G A70U,0.617
14,G9A C31G C49G G51C,≤ 0.5
15,A14U C30U U32C U64G,≤ 0.5
16,C5U G67A,0.923
17,C5U C11A A14G A42G C55U A65U,≤ 0.5
18,U19A A36G G50U U59A,≤ 0.5
19,C11G A15U C31A G58C A70C,≤ 0.5
20,G12C A15C U19A C34U C49A G67A,0.547
21,C24A C30U G38C G58C,≤ 0.5
22,G10C G41A C66U,≤ 0.5
23,A37U A70G,0.72
24,G23C A37U U47C U54C C66U,≤ 0.5

row,Variant,yeast fitness
1,C11A C27A C33G A42C C66U,≤ 0.5
2,C11G A15G C33G G52C A69C,≤ 0.5
3,U13C C24G C60G,≤ 0.5
4,G10A C66G,0.592
5,U13C C24G G38C,0.592
6,U2G G18A C49U G52A G68C,≤ 0.5
7,C27U C31A A69C,0.598
8,G12C C30G,0.666
9,A45C G56A C62U,0.711
10,C29A C30U U47C U64C,≤ 0.5
11,G25C C31A G48A C61A A65G,0.558
12,U2A G48C G52C A57C G58A,≤ 0.5
13,U8C A43G A70C,0.74
14,U19C A37G G56C,≤ 0.5
15,C27G C34G,≤ 0.5
16,G23C C29A A45U,≤ 0.5
17,G25C G39C G44C,≤ 0.5
18,A20U C29G A45G A69U,0.525
19,G51C C55G C62A,≤ 0.5
20,G6C A15U G23C C31G G41C G48C,0.574
21,A36U A40U G44C C60U,≤ 0.5
22,C4G G18C G51A,≤ 0.5
23,C29G C33U A37G A40C A57C,≤ 0.5
24,U8A G9C A15G U54A,≤ 0.5

row,Variant,yeast fitness
1,U3C C27U G56A C61A,≤ 0.5
2,G25C G58C G67C,0.706
3,C27G C34G C46U,0.65
4,U26C U32A C34U G38C G51A A57C,0.653
5,G12C C33G C34U A36C A43G G52C C60U,0.608
6,C5U C34A U64G,≤ 0.5
7,C4U U13A A14U C29U A37G G67A,≤ 0.5
8,G6A C46U G50A C61G,≤ 0.5
9,U32A U54C C55U,≤ 0.5
10,C4A G23A C30U C31G A40C,≤ 0.5
11,G41C C60U G67A,≤ 0.5
12,A20C C29G,0.609
13,A15U G25C U59A,≤ 0.5
14,G51A C61U,1.11
15,G12A G17A G18A A36G A42U C46U C55U,0.581
16,U13A A42G U47A,0.542
17,U7A G39C C55A,0.723
18,U2G C27U A37C G52A G67A,≤ 0.5
19,U8A A14U G17A G25A,≤ 0.5
20,G9C G10C C33U G48C C55G,≤ 0.5
21,A20C U28A C31G C55A G68C,≤ 0.5
22,A45C C46U C55U C62U,≤ 0.5
23,U2A G12C C29U G51A G56A A57G G63C,≤ 0.5
24,C31U A42U,0.957

row,Variant,yeast fitness
1,G18A U54A,0.597
2,C5A A43G,0.903
3,U28G A37C C55U A65U,≤ 0.5
4,C27G A36U A45U A69C,0.577
5,C27G C33A,0.593
6,A15U G58A C66G,0.943
7,U3C A14G U19A,0.761
8,U7A G10C G52A U54C C60G,0.518
9,C49U C62U,0.869
10,A36C G50C,0.54
11,C11G U54A,≤ 0.5
12,U7A A43G G51C,0.537
13,U7A A20G A43C A57U,≤ 0.5
14,C22U U32A C34U C66U,≤ 0.5
15,U19A C27U U28C C55U,≤ 0.5
16,C4U C55U A57U,0.536
17,C5U A21C U54C A65U,0.643
18,C4A C22U,0.789
19,C30U C34A,0.806
20,C30U C34U,0.715
21,G44C C62U G63A,≤ 0.5
22,U8C U19C U54A,0.542
23,U3A G25C G67C,0.567
24,U16G G17A C33A,0.539

row,Variant,yeast fitness
1,U2G C27G C66U G67C A70G,≤ 0.5
2,A14U C49U U54C,≤ 0.5
3,G23A C31U A69U,0.675
4,G48A C61A G68U,0.561
5,A20U G23A C31U G39A G56A,≤ 0.5
6,A42C C61G,0.721
7,G17A G18A A42C C61U,≤ 0.5
8,C31U A43C,1.17
9,C29U G50C U59A,0.605
10,C4A A15G C33G C60A A70C,0.599
11,U7G A21C G44C G58C,≤ 0.5
12,G17A A20U C24U U53A,≤ 0.5
13,G9A A65G,0.881
14,C27G A45U A70C,0.614
15,C4U G23C C29G C31G,≤ 0.5
16,G38A G52C C62U,0.595
17,C11U C24G A42G,≤ 0.5
18,G23C C55G C60A,≤ 0.5
19,U3C U13G C24U,0.559
20,C49G U54A,0.637
21,U16G C34U A57G A69C,≤ 0.5
22,A20U C30G G63A,≤ 0.5
23,A37U C66G,≤ 0.5

# — the RNAGym collection of RNA variant scans (doi:10.1126/science.aae0568)
